Assay results as given in ChEMBL document CHEMBL3430321, “Simulation of multiple ion channel block provides improved early prediction of compounds' clinical torsadogenic risk” (Cardiovasc Res, 2011).

Biological target: Voltage-dependent L-type calcium channel subunit alpha-1C (Cavia porcellus, UniProt O35505)
Test: Inhibition of calcium current (ICaL) measured using whole-cell patch clamp experiments in isolated guinea pig ventricular myocytes
Type: functional, tissue-based, Heart, Ventricular myocyte
Conditions: not given

Q: With COCCCC/C(=N\OCCN)c1ccc(C(F)(F)F)cc1 [FLUVOXAMINE] as the compound, how does the IC50 read?
A: 4.9 µM

Q: Which IC50 does the source give for CC(Cc1ccccc1)NCCC(c1ccccc1)c1ccccc1 (centres undefined) [PRENYLAMINE] here?
A: 1.24 µM

Q: Which IC50 does the source give for CC(C)COCC(CN(Cc1ccccc1)c1ccccc1)N1CCCC1 (centres undefined) [BEPRIDIL] here?
A: 0.211 µM

Biological target: T1, Voltage-gated inwardly rectifying potassium channel KCNH2 (Homo sapiens, UniProt Q12809)
Test: Inhibition of potassium current (Ikr) measured using whole-cell patch clamp experiments in HEK-293 cells stable transfected with hERG cDNA
Type: functional, cell-based, HEK293
Conditions: not given
In short: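 IKr concentration–response curves were recorded in HEK-293 cells stably expressing hERG cDNA.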

T1 sequence (Q12809 whole entry): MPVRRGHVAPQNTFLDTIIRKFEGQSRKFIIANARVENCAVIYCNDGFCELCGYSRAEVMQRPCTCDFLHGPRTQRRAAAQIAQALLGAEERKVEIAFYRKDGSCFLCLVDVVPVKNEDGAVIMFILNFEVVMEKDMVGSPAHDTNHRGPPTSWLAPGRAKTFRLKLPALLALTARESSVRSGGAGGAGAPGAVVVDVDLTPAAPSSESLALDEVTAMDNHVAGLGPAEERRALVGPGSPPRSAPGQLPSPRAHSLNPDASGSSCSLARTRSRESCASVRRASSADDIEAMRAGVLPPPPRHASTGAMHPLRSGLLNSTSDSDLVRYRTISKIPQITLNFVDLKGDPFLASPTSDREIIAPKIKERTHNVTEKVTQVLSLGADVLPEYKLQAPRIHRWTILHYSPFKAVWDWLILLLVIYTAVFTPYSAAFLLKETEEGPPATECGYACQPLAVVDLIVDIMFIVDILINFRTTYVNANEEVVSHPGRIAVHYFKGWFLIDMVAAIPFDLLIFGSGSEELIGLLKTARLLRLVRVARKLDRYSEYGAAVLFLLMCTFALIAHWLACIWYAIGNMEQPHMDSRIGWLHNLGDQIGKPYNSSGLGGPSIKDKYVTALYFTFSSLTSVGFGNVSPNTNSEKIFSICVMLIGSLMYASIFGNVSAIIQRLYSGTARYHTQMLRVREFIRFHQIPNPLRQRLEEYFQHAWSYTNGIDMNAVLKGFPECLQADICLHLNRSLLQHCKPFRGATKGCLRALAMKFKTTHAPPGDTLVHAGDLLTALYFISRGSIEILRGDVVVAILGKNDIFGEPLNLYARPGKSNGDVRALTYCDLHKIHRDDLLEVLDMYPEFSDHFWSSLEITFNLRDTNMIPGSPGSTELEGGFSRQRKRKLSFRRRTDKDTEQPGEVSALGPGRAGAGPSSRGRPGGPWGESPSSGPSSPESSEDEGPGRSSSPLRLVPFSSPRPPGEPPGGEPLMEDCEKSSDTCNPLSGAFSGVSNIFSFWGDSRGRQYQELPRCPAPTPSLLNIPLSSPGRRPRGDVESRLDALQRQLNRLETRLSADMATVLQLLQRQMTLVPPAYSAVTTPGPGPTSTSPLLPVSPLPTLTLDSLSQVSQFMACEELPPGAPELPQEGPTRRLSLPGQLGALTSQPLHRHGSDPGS

Q: With CC(Cc1ccccc1)NCCC(c1ccccc1)c1ccccc1 (centres undefined) [PRENYLAMINE] as the compound, how does the IC50 read?
A: 0.065 µM

Biological target: Voltage-gated L-type calcium channel (Homo sapiens, UniProt Q13936+Q13698+Q01668+O60840)
Test: Inhibition of voltage-gated L-type Ca channel (species unknown)
Type: functional
Conditions: not given

Q: Which IC50 does the source give for CN(C)CCC=C1c2ccccc2CCc2ccccc21 [AMITRIPTYLINE] here?
A: 11.6 µM

Q: For CN(C)CCCN1c2ccccc2CCc2ccccc21 [IMIPRAMINE], which IC50 is on record?
A: 8.3 µM

Q: With O=C1NCCN1CCN1CCC(c2cn(-c3ccc(F)cc3)c3ccc(Cl)cc23)CC1 [SERTINDOLE] as the compound, how does the IC50 read?
A: 8.9 µM

Q: For c1ccc(C2(c3ccccc3)CC2C2=NCCN2)cc1 (centres undefined) [CIFENLINE], which IC50 is on record?
A: 30 µM

Biological target: T1, Voltage-gated inwardly rectifying potassium channel KCNH2
Test: (§1) Inhibition of hERG K channel
Type: functional
Conditions: not given
In short: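 IKr block assessed from concentration–response curves in HEK-293 cells stably transfected with hERG cDNA, giving IC50 values.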

Q: Which IC50 does the source give for CC[C@H]1[C@@H]2C[C@H]3[C@@H]4N(C)c5ccccc5[C@]45C[C@@H]([C@@H]2[C@H]5O)N3[C@@H]1O [AJMALINE] here?
A: 1.04 µM

Q: Which IC50 does the source give for C1CCC2(C1)C1CN(CC3CC3)CC2CN(CC2CC2)C1 here?
A: 2.5 µM

System: not listed separately
Test: (§2) Effective free therapeutic plasma concentration (EFTPC): the concentration of unbound compund in the blood plasma at therapeutic dose (mean of range)
Type: ADME, organism-based
Conditions: human, in vivo

Q: With O=c1[nH]c2ccccc2n1C1CCN(CCCC(c2ccc(F)cc2)c2ccc(F)cc2)CC1 [PIMOZIDE] as the compound, how does the EFTPC read?
A: 0.55 nM

Q: With CNCCCN1c2ccccc2CCc2ccccc21 [DESIPRAMINE] as the compound, how does the EFTPC read?
A: 67.5 nM

Q: With O=C(CCCN1CCC(O)(c2ccc(Cl)cc2)CC1)c1ccc(F)cc1 [HALOPERIDOL] as the compound, how does the EFTPC read?
A: 2.4 nM

Q: With COCC(=O)O[C@]1(CCN(C)CCCc2nc3ccccc3[nH]2)CCc2cc(F)ccc2[C@@H]1C(C)C [MIBEFRADIL] as the compound, how does the EFTPC read?
A: 9 nM

Q: With CN(C)CCCN1c2ccccc2Sc2ccc(Cl)cc21 [CHLORPROMAZINE] as the compound, how does the EFTPC read?
A: 20.5 nM

Q: With CN(C)CCCN1c2ccccc2CCc2ccccc21 [IMIPRAMINE] as the compound, how does the EFTPC read?
A: 70.5 nM

Q: Which EFTPC does the source give for O=C1NC(=O)C(c2ccccc2)(c2ccccc2)N1 [PHENYTOIN] here?
A: 4250 nM

Q: For CC[C@H]1[C@@H]2C[C@H]3[C@@H]4N(C)c5ccccc5[C@]45C[C@@H]([C@@H]2[C@H]5O)N3[C@@H]1O [AJMALINE], which EFTPC is on record?
A: 900 nM

Q: For CC(C)NCC(O)COc1cccc2ccccc12 (centres undefined) [PROPRANOLOL], which EFTPC is on record?
A: 19 nM

Q: Which EFTPC does the source give for O=C1NCCN1CCN1CCC(c2cn(-c3ccc(F)cc3)c3ccc(Cl)cc23)CC1 [SERTINDOLE] here?
A: 0.8 nM

Q: For CSc1ccc2c(c1)N(CCC1CCCCN1C)c1ccccc1S2 (centres undefined) [THIORIDAZINE], which EFTPC is on record?
A: 593.5 nM

Q: Which EFTPC does the source give for CN(CCOc1ccc(NS(C)(=O)=O)cc1)CCc1ccc(NS(C)(=O)=O)cc1 [DOFETILIDE] here?
A: 1.2 nM

Q: For COCCCC/C(=N\OCCN)c1ccc(C(F)(F)F)cc1 [FLUVOXAMINE], which EFTPC is on record?
A: 196 nM

Q: Which EFTPC does the source give for Cc1nc2n(c(=O)c1CCN1CCC(c3noc4cc(F)ccc34)CC1)CCCC2 [RISPERIDONE] here?
A: 1.21 nM

Q: Which EFTPC does the source give for CC(Cc1ccccc1)NCCC(c1ccccc1)c1ccccc1 (centres undefined) [PRENYLAMINE] here?
A: 13 nM

Q: Which EFTPC does the source give for COc1ccc([C@@H]2Sc3ccccc3N(CCN(C)C)C(=O)[C@@H]2OC(C)=O)cc1 [DILTIAZEM] here?
A: 87.5 nM

Q: Which EFTPC does the source give for CC(C)COCC(CN(Cc1ccccc1)c1ccccc1)N1CCCC1 (centres undefined) [BEPRIDIL] here?
A: 21.5 nM

Q: With CCOC(=O)C1=C(C)NC(C)=C(C(=O)OC)C1c1cccc([N+](=O)[O-])c1 (centres undefined) [NITRENDIPINE] as the compound, how does the EFTPC read?
A: 1.56 nM

Q: Which EFTPC does the source give for COc1cc(N)c(Cl)cc1C(=O)NC1CCN(CCCOc2ccc(F)cc2)CC1OC (centres undefined) [CISAPRIDE] here?
A: 3.75 nM

Q: For c1ccc(C2(c3ccccc3)CC2C2=NCCN2)cc1 (centres undefined) [CIFENLINE], which EFTPC is on record?
A: 739 nM

Q: For CC(C)(C)c1ccc(C(O)CCCN2CCC(C(O)(c3ccccc3)c3ccccc3)CC2)cc1 (centres undefined) [TERFENADINE], which EFTPC is on record?
A: 4.55 nM

Q: Which EFTPC does the source give for C1CCC2(C1)C1CN(CC3CC3)CC2CN(CC2CC2)C1 here?
A: 80 nM

System: not listed separately
Test: as §2
Conditions: human, in vivo

Q: With COC(=O)C1=C(C)NC(C)=C(C(=O)OC)C1c1ccccc1[N+](=O)[O-] [NIFEDIPINE] as the compound, how does the EFTPC read?
A: 5.4 nM

Biological target: Sodium channel alpha subunit
Test: Inhibition of Na channel (species unknown)
Type: functional
Conditions: not given

Q: For O=c1[nH]c2ccccc2n1C1CCN(CCCC(c2ccc(F)cc2)c2ccc(F)cc2)CC1 [PIMOZIDE], which IC50 is on record?
A: 0.054 µM

Q: With CN(C)CCCN1c2ccccc2Sc2ccc(Cl)cc21 [CHLORPROMAZINE] as the compound, how does the IC50 read?
A: 4.3 µM

Q: Which IC50 does the source give for CN(C)CCC=C1c2ccccc2CCc2ccccc21 [AMITRIPTYLINE] here?
A: 20 µM

Q: For CN(C)CCCN1c2ccccc2CCc2ccccc21 [IMIPRAMINE], which IC50 is on record?
A: 3.6 µM

Q: For O=C1NCCN1CCN1CCC(c2cn(-c3ccc(F)cc3)c3ccc(Cl)cc23)CC1 [SERTINDOLE], which IC50 is on record?
A: 2.3 µM

Q: With CN(CCOc1ccc(NS(C)(=O)=O)cc1)CCc1ccc(NS(C)(=O)=O)cc1 [DOFETILIDE] as the compound, how does the IC50 read?
A: 300 µM

Q: For COc1ccc([C@@H]2Sc3ccccc3N(CCN(C)C)C(=O)[C@@H]2OC(C)=O)cc1 [DILTIAZEM], which IC50 is on record?
A: 9 µM

Q: Which IC50 does the source give for CCOC(=O)C1=C(C)NC(C)=C(C(=O)OC)C1c1cccc([N+](=O)[O-])c1 (centres undefined) [NITRENDIPINE] here?
A: 36 µM

Q: Which IC50 does the source give for c1ccc(C2(c3ccccc3)CC2C2=NCCN2)cc1 (centres undefined) [CIFENLINE] here?
A: 7.8 µM

Q: Which IC50 does the source give for C1CCC2(C1)C1CN(CC3CC3)CC2CN(CC2CC2)C1 here?
A: 20 µM

Biological target: Sodium channel protein type 5 subunit alpha (Homo sapiens, UniProt Q14524)
Test: Inhibition of sodium current measured using whole-cell patch clamp experiments in HEK-293 cells stably transfected with hNaV1.5 cDNA
Type: functional, cell-based, HEK293
Conditions: not given

Sequence of Sodium channel protein type 5 subunit alpha (Q14524 whole entry): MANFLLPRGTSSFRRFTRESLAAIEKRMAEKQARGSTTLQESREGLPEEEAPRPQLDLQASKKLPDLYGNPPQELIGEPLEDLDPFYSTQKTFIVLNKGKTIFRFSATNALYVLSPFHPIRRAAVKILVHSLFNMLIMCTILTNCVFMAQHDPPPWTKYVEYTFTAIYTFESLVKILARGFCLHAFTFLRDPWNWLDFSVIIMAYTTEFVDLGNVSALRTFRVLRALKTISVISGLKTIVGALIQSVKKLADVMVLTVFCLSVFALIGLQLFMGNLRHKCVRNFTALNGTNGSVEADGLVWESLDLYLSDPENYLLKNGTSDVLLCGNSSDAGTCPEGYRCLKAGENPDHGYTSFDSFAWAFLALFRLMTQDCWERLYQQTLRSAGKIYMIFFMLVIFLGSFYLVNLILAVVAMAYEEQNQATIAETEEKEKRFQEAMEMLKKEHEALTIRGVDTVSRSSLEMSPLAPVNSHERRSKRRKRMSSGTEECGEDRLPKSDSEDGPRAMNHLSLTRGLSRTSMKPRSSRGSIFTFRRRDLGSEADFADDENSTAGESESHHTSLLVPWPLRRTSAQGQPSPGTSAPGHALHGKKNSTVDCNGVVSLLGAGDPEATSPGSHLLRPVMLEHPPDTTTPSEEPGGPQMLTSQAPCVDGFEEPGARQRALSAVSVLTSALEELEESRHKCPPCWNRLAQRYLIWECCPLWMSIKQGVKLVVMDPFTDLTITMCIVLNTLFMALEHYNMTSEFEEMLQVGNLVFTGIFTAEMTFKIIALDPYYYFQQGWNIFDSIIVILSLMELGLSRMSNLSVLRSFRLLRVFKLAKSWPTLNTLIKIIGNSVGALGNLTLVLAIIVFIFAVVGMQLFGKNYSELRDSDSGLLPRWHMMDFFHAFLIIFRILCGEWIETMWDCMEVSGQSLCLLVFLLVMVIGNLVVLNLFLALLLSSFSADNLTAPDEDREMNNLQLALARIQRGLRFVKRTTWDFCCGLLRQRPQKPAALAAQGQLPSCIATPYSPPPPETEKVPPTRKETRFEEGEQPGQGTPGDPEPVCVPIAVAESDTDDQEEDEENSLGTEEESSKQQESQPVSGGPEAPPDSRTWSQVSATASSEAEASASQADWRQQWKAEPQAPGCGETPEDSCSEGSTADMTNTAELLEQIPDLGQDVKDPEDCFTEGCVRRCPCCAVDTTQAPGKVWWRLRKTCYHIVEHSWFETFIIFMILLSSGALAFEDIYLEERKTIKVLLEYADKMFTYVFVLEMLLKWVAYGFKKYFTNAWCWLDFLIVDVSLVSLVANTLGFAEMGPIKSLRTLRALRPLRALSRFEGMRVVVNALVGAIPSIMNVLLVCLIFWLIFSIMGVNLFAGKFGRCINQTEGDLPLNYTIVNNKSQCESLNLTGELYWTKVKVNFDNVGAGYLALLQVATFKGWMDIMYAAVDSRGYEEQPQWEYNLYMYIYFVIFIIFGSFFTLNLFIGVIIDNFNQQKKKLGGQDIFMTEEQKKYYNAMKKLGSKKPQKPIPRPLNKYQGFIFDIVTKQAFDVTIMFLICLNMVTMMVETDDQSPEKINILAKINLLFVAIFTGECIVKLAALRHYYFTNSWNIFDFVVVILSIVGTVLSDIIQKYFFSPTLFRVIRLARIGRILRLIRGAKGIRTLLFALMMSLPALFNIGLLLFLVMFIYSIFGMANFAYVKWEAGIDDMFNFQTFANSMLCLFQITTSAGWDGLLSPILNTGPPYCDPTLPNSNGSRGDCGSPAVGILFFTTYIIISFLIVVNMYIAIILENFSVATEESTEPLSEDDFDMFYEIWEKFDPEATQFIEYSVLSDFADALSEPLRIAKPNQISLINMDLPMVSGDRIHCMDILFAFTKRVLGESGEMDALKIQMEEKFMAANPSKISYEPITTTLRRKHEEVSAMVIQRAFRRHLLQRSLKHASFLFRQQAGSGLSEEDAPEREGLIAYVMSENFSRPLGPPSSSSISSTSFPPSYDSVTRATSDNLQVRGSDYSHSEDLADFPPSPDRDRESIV

Q: Which IC50 does the source give for O=C1NC(=O)C(c2ccccc2)(c2ccccc2)N1 [PHENYTOIN] here?
A: 49 µM

Q: With CC(Cc1ccccc1)NCCC(c1ccccc1)c1ccccc1 (centres undefined) [PRENYLAMINE] as the compound, how does the IC50 read?
A: 2.52 µM

Q: Which IC50 does the source give for CC(C)COCC(CN(Cc1ccccc1)c1ccccc1)N1CCCC1 (centres undefined) [BEPRIDIL] here?
A: 3.7 µM

Q: For COc1cc(N)c(Cl)cc1C(=O)NC1CCN(CCCOc2ccc(F)cc2)CC1OC (centres undefined) [CISAPRIDE], which IC50 is on record?
A: 14.7 µM

Biological target: T1, Voltage-gated inwardly rectifying potassium channel KCNH2
Test: as §1
Conditions: not given

Q: With Cc1cccc(C)c1OCC(C)N (centres undefined) [MEXILETINE] as the compound, how does the IC50 read?
A: > 10 µM
